# Measured values from PMC8426090 (ACS chemical neuroscience, 2021).
# Entries after “also recorded” stand apart in the source; their conditions may differ. Where a name gives a salt, the structure may show the parent alone.
# How the values were obtained:
# dopamine D2 receptor [1] = target: dopamine D2 receptor (Rattus norvegicus, UniProt P61169); experiment: in vitro autoradiography on rat brain sections; type: binding; settings: transaxial and coronal/transversal sections; excess competitor
# dopamine D2 receptor [2] = settings: co-incubation with guanylylimidodiphosphate; cited from earlier work
# [3] = biodistribution of [3H]MCL-536 in the rat brain; type: in vivo, Sprague–Dawley rats; settings: for uptake in striatum, % injected dose per gram wet tissue: 15 min after tail vein injection
# [4] = biodistribution of [3H]MCL-536 in peripheral organs; type: in vivo, Sprague–Dawley rats
# D2^high = settings: cited from earlier work
# [5] = human liver microsome stability assay; type: in vitro ADME; settings: 1 h (60 min), 37 °C, NADPH 1 mM, pooled human liver microsomes
# Outline: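 Test compound (from a 100× stock) preincubated 5 min at 37 °C with pooled human liver microsomes in 100 mM phosphate buffer pH 7.4. NADPH (1 mM final) started the reaction, run 30 or 60 min at 37 °C and quenched with cold acetonitrile. Supernatant analysed by C18 HPLC (UV 265 nm), with remaining parent expressed relative to the 0 min sample. Dextromethorphan was the positive control; negative controls were heat-inactivated microsomes and no NADPH. Triplicate.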
# [6] = system: other receptors of the D2 receptor family; other receptors found in the brain; settings: cited from earlier work
# Chain of dopamine D2 receptor (Rattus norvegicus, UniProt P61169) (P61169 whole entry): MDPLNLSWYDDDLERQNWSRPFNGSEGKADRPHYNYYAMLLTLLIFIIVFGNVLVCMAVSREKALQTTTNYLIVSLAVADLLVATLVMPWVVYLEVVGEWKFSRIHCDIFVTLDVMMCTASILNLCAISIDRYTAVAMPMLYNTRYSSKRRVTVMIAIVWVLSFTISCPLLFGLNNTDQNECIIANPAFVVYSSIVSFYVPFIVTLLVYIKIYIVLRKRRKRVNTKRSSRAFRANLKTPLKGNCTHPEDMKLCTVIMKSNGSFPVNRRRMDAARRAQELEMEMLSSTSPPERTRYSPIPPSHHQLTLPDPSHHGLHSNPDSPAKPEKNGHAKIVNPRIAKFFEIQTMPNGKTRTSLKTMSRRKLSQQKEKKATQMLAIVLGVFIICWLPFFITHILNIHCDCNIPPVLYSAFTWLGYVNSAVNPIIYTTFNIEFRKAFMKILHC
structure (smiles),measurement,setting,value
CCN1CCC[C@H]1CNC(=O)c1c(O)c(Cl)cc(Cl)c1OC [raclopride],effect on binding of [3H]MCL-536 on brain sections (summary statements),dopamine D2 receptor [1],completely abolished
"Nc1nc2c(ncn2[C@@H]2O[C@H](COP(=O)(O)OP(=O)(O)NP(=O)(O)O)[C@@H](O)[C@H]2O)c(=O)[nH]1 [Gpp(NH)p, guanylylimidodiphosphate]",effect on binding of [3H]MCL-536 on brain sections (summary statements),dopamine D2 receptor [1],abolished binding
same,binding of [3H]MCL-536 to D2high on co-incubation,dopamine D2 receptor [2],abolished binding to D2^high
[3H]C(C)C([3H])N1CCc2cc(OCCCF)cc3c2[C@H]1Cc1cccc(O)c1-3 (stereo partly shown) [[^3H]MCL-536],brain uptake values 4 h after injection,[3]; 4 h after injection,almost baseline
same,"uptake in striatum, % injected dose per gram wet tissue",[3]; female rats,0.42 %ID/g
same,course of %ID/g in the striatum,"[3]; females, 60 min postinjection",stable
same,baseline binding in cerebellum,[3]; male and female rats,≤ 0.1 %ID/g
same,"uptake in striatum, % injected dose per gram wet tissue",[3]; male rats,0.28 %ID/g
same,decline of %ID/g in the striatum,"[3]; males, 60 min postinjection",about 25%
same,time of maximum %ID/g in peripheral tissues,[4]; all peripheral tissues,15 min
same,reduction of levels in fatty tissue,[4]; at 60 min,about 2/3
same,decline of %ID/g in the kidneys,"[4]; by 60 min, both sexes",about 60%
CCN1CCCC1CNC(=O)c1cc(S(N)(=O)=O)ccc1OC (stereo not shown) [sulpiride],effect on binding of [3H]MCL-536 on brain sections (summary statements),dopamine D2 receptor [1],completely abolished
"C[C@H](N)Cc1ccccc1 [Amphetamine, d-amphetamine sulfate]","increase in D2high, measured in the striatum in vivo",D2^high; in vivo,~2.36 fold
same,elevation of D2high in vitro in the same tissue,"D2^high; striatum, in vitro",2.44 fold
[3H]C(C)C([3H])N1CCc2cc(OCCCF)cc3c2[C@H]1Cc1cccc(O)c1-3 (stereo partly shown) [MCL-536],compound remaining intact after incubation with human liver microsomes,[5],about 75%
same,affinity for other receptors found in the brain / other receptors tested,[6],little to no affinity
same,affinity for other receptors of the D2 receptor family,[6],but not for the other receptors of the D2 subfamily; also recorded: but not to other receptors of the D2 receptor family
"CCCN1CCc2cccc3c2[C@H]1Cc1ccc(O)c(O)c1-3 [NPA, (R)-(−)-N-n-propylnorapomorphine]",effect on binding of [3H]MCL-536 on brain sections (summary statements),dopamine D2 receptor [1],abolished
